Measured values collected from several papers.
MAL12: Alpha-glucosidase MAL12 (MAL12, Saccharomyces cerevisiae S288c, UniProt P53341)
MAP3K7: Mitogen-activated protein kinase kinase kinase 7 (MAP3K7, Homo sapiens, UniProt O43318)

| SMILES | target | observed | mode | technique | tested at | endpoint | value |
| --- | --- | --- | --- | --- | --- | --- | --- |
| CCCCCCCCCCCCCC(=O)OCC(C)(C)CC1=C(O)C(=O)c2ccccc2C1=O | MAL12 | enzyme activity | inhibitor |  | 50 µM | inhibition | > 70% |
| CS(=O)(=NC#N)c1ccccc1Nc1nc(Nc2ccnc(CO)c2)ncc1Cl (stereo not drawn) | MAP3K7 | enzyme activity | inhibitor |  | 1 µM | remaining activity | 80.5% |
| O=C1C[C@@H](c2ccc(O)cc2)Oc2c(Br)c(O)c(Br)c(O)c21 | MAL12 | enzyme activity | inhibitor | absorbance | 50 µM | inhibition | 80.5% |
| C#Cc1cnc(Nc2ccc(CO)nc2)nc1Nc1ccccc1S(C)(=O)=NC#N (stereo not drawn) | MAP3K7 | enzyme activity | inhibitor |  | 1 µM | remaining activity | 50.4% |
| C#Cc1cc(-c2cc(Nc3nc(N[C@@H](C)c4ccc(F)cn4)ncc3Cl)n[nH]2)ccc1C=O | Mitotic checkpoint serine/threonine-protein kinase BUB1 (BUB1, Homo sapiens, UniProt O43683) | enzyme activity | inhibitor |  | 0.2 µM | inhibition | 35% |
| O=c1cc(-c2ccccc2)oc2cc(O)cc(O)c12 | MAL12 | enzyme activity | inhibitor | absorbance | 50 µM | inhibition | 31.2% |
| COc1cc2c3c(c1OC)-c1c(OC)ccc(-c4ccc(C#N)cc4)c1CC3N(C)CC2 (stereo not drawn) | Alpha-1A adrenergic receptor (ADRA1A, Homo sapiens, UniProt P35348) | ligand displacement |  | radioligand | 10 µM | inhibition | 83% |
| CCCCC(=O)Nc1ccc(-c2ccc3ncn(CCC)c(=O)c3c2)cn1 | Serine/threonine-protein kinase tousled-like 2 (TLK2, Homo sapiens, UniProt Q86UE8) | binding |  | competition with immobilised ligand | 0.5 µM | remaining binding | 87% |
| COc1ccc2oc(-c3ccc4nc(N)oc4c3)c/c(=N\c3ccccc3NC(=O)CCN)c2c1 | Bone morphogenetic protein receptor type-1B (BMPR1B, Homo sapiens, UniProt O00238) | binding |  |  | 1 µM | remaining binding | 99% |
| COc1cc(O)c2c(c1)O[C@H](c1ccccc1)CC2=O | MAL12 | enzyme activity | inhibitor | absorbance | 50 µM | inhibition | 15.1% |
| C1=C/COCc2cc(ccc2OCCN2CCCC2)Nc2nccc(n2)-c2cccc(c2)COC/1 | Tyrosine-protein kinase Lyn (LYN, Homo sapiens, UniProt P07948) | binding |  |  | 0.1 µM | remaining binding | 88% |
| C#Cc1cnc(Nc2ccc(CO)cc2)nc1Nc1ccccc1C(=O)NC | MAP3K7 | enzyme activity | inhibitor |  | 1 µM | remaining activity | 76.9% |
